# Source: ChEMBL document CHEMBL1149396, “In silico design and synthesis of piperazine-1-pyrrolidine-2,5-dione scaffold-based novel malic enzyme inhibitors” (Bioorg Med Chem Lett, 2006)
# pIC50: −log10 of the molar value.
# Target: T1, NADP-dependent malic enzyme (Homo sapiens, UniProt P48163)
# T1 sequence (P48163 whole entry): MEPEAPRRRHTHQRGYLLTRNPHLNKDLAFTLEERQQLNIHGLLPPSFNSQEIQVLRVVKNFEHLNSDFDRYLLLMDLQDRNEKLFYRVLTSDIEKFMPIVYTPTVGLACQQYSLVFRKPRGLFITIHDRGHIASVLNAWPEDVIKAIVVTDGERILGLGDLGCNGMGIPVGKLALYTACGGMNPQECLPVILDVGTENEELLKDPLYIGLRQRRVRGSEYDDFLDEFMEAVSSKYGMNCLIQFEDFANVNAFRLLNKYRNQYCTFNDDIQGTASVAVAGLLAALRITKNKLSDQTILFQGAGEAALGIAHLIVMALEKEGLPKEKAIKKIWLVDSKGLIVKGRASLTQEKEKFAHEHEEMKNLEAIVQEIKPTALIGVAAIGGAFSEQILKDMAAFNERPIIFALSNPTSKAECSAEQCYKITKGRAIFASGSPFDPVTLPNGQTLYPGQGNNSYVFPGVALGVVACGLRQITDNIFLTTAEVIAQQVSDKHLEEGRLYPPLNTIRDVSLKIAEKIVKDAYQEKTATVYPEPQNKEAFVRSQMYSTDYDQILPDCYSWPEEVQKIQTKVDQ
# Test: Inhibitory activity against cytosolic malic enzyme
# How it was run: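 Coupled endpoint assay. Enzyme pre-incubated with compound 45 min at room temperature in 85 mM Tris pH 7.5 containing 2 mM malic acid and 5 mM MnCl2. Reaction started with 124 µM NADP, run 30 min at room temperature, stopped with 0.5 M EDTA. NADPH formed read via MTS/PMS reduction to formazan, absorbance at 492 nm.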
row,pIC50,Structure (SMILES)
1,5.00,O=C1CC(N2CCN(c3cccc(O)c3)CC2)C(=O)N1Cc1ccccc1 (stereo not given)
2,6.35,O=C1CC(N2CCN(c3ccc(O)cc3)CC2)C(=O)N1Cc1ccccc1 (stereo not given)
3,< 4.70,COc1ccc(N2CCN(C3CC(=O)N(c4ccccc4)C3=O)CC2)cc1 (stereo not given)
4,< 4.70,COc1ccc(N2CCN(C3CC(=O)N(Cc4ccccc4)C3=O)CC2)cc1 (stereo not given)
5,6.25,Cc1ccc(N2C(=O)CC(N3CCN(c4ccc(O)cc4)CC3)C2=O)cc1Cl (stereo not given)
6,5.50,O=C1CC(N2CCN(c3cccc(C(F)(F)F)c3)CC2)C(=O)N1c1ccccc1 (stereo not given)
7,< 4.70,O=C1CC(N2CCN(c3ccccc3O)CC2)C(=O)N1Cc1ccccc1 (stereo not given)
8,5.00,O=C1CC(N2CCN(c3ccc(F)cc3)CC2)C(=O)N1c1ccccc1 (stereo not given)
9,< 4.70,COc1ccc(N2CCN(C3CC(=O)N(c4cccc(Cl)c4Cl)C3=O)CC2)cc1 (stereo not given)
10,6.82,O=C1CC(N2CCN(c3ccc(O)cc3)CC2)C(=O)N1c1ccccc1 (stereo not given)
